Laboratory results: ChEMBL document CHEMBL4002604, “Evaluation of biological properties of 3,3',4,4'-benzophenonetetracarboxylic dianhydride derivatives and their ability to inhibit hexokinase activity” (2017)

How the values were obtained:
[1] = system: P19; assay: Cytotoxicity against undifferentiated mouse P19 cells assessed as metabolic activity at 1 to 100 uM after 24 hrs by resazurin assay relative to control; format: functional
Outline: (§1)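 Metabolic activity by resazurin reduction in undifferentiated (P19SCs) or differentiated (P19dCs) P19 cells. Exposure to 1, 10 or 100 µM for 24, 48 or 72 h. Read-out relative to untreated control. Significance vs control at p<0.05.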

[2] = system: P19; assay: Cytotoxicity against differentiated mouse P19 cells assessed as mitochondrial membrane potential at 1 uM after 24 hrs by TMRF dye based fluorescence assay relative to control; format: functional
Outline: (§2)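 Undifferentiated (P19SCs) or differentiated (P19dCs) P19 cells incubated 24 or 72 h with 1 or 100 µM. Mitochondrial membrane potential and mitochondrial superoxide levels measured and expressed relative to untreated control. Means ± SD from 4 independent measurements, at least 4 repeats each. Significance at p<0.05.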

[3] = system: P19; assay: Cytotoxicity against differentiated mouse P19 cells assessed as cell mass at 1 to 100 uM after 24 hrs by SRB assay relative to control; format: functional
Outline: (§3)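 Cell mass by SRB assay in P19 cells (CRL-1825), either undifferentiated (P19SCs) or differentiated (P19dCs). Cells exposed to 1, 10 or 100 µM for 24, 48 or 72 h. Values expressed relative to untreated control. Means ± SD from at least 4 independent measurements, 6 repeats each. Significance vs control at p<0.05.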

[4] = system: P19; assay: Cytotoxicity against undifferentiated mouse P19 cells assessed as mitochondrial superoxide anion level at 1 uM after 24 hrs by MitoSox dye based fluorescence assay relative to control; format: functional; outline: as §2
[5] = system: P19; assay: Cytotoxicity against undifferentiated mouse P19 cells assessed as cell mass at 1 to 100 uM after 48 hrs by SRB assay relative to control; format: functional; outline: as §3
[6] = system: P19; assay: Cytotoxicity against differentiated mouse P19 cells assessed as mitochondrial superoxide anion level at 1 uM after 24 hrs by MitoSox dye based fluorescence assay relative to control; format: functional; outline: as §2
[7] = system: P19; assay: Cytotoxicity against differentiated mouse P19 cells assessed as metabolic activity at 1 to 100 uM after 24 hrs by resazurin assay relative to control; format: functional; outline: as §1
[8] = system: P19; assay: Cytotoxicity against differentiated mouse P19 cells assessed as cell mass at 1 to 100 uM after 72 hrs by SRB assay relative to control; format: functional; outline: as §3
[9] = system: P19; assay: Cytotoxicity against undifferentiated mouse P19 cells assessed as mitochondrial membrane potential at 100 uM after 72 hrs by TMRF dye based fluorescence assay relative to control; format: functional; outline: as §2
[10] = system: P19; assay: Cytotoxicity against undifferentiated mouse P19 cells assessed as mitochondrial superoxide anion level at 100 uM after 72 hrs by MitoSox dye based fluorescence assay relative to control; format: functional; outline: as §2
[11] = system: P19; assay: Cytotoxicity against undifferentiated mouse P19 cells assessed as mitochondrial superoxide anion level at 100 uM after 24 hrs by MitoSox dye based fluorescence assay relative to control; format: functional; outline: as §2
[12] = system: P19; assay: Cytotoxicity against differentiated mouse P19 cells assessed as mitochondrial superoxide anion level at 100 uM after 72 hrs by MitoSox dye based fluorescence assay relative to control; format: functional; outline: as §2
[13] = target: T1, Hexokinase-2 (Mus musculus) (UniProt O08528); assay: Potency index, ratio of compound effect to 2-DG effect for inhibition of HK2 in mouse undifferentiated P19 cells
T1 sequence (whole entry): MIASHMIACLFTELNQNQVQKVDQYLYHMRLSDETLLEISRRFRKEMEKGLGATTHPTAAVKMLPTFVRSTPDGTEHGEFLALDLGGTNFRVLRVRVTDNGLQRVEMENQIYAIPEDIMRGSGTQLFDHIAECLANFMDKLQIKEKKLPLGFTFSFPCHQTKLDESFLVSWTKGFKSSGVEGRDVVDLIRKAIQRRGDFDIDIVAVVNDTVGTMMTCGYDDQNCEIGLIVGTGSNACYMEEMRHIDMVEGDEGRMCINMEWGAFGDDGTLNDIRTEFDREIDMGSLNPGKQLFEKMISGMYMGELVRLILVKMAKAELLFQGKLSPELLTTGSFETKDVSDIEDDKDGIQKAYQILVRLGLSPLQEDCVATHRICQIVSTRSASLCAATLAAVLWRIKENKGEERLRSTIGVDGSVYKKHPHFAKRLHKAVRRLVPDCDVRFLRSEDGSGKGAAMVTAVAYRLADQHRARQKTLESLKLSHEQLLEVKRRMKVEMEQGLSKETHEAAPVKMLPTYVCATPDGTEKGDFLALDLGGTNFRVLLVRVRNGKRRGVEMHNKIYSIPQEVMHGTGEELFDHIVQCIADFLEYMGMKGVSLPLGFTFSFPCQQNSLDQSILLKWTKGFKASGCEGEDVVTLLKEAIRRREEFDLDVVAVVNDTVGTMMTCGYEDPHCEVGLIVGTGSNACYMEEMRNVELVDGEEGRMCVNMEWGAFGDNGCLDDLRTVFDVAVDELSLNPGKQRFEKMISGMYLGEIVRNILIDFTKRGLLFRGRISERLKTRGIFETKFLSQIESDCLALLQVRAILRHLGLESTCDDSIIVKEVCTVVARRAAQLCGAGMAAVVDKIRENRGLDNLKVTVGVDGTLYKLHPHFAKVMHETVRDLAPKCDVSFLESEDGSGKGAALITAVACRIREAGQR

[14] = system: P19; assay: Cytotoxicity against differentiated mouse P19 cells assessed as metabolic activity at 1 to 100 uM after 72 hrs by resazurin assay relative to control; format: functional; outline: as §1
[15] = system: P19; assay: Cytotoxicity against undifferentiated mouse P19 cells assessed as mitochondrial superoxide anion level at 1 uM after 72 hrs by MitoSox dye based fluorescence assay relative to control; format: functional; outline: as §2
[16] = system: P19; assay: Cytotoxicity against undifferentiated mouse P19 cells assessed as mitochondrial membrane potential at 100 uM after 24 hrs by TMRF dye based fluorescence assay relative to control; format: functional; outline: as §2
[17] = system: P19; assay: Cytotoxicity against differentiated mouse P19 cells assessed as metabolic activity at 1 to 100 uM after 48 hrs by resazurin assay relative to control; format: functional; outline: as §1
[18] = system: P19; assay: Cytotoxicity against differentiated mouse P19 cells assessed as mitochondrial membrane potential at 100 uM after 24 hrs by TMRF dye based fluorescence assay relative to control; format: functional; outline: as §2
[19] = system: P19; assay: Cytotoxicity against undifferentiated mouse P19 cells assessed as mitochondrial membrane potential at 1 uM after 72 hrs by TMRF dye based fluorescence assay relative to control; format: functional; outline: as §2
[20] = system: P19; assay: Cytotoxicity against undifferentiated mouse P19 cells assessed as metabolic activity at 1 to 100 uM after 72 hrs by resazurin assay relative to control; format: functional; outline: as §1
[21] = system: P19; assay: Cytotoxicity against differentiated mouse P19 cells assessed as mitochondrial membrane potential at 100 uM after 72 hrs by TMRF dye based fluorescence assay relative to control; format: functional; outline: as §2
[22] = system: P19; assay: Cytotoxicity against undifferentiated mouse P19 cells assessed as mitochondrial membrane potential at 1 uM after 24 hrs by TMRF dye based fluorescence assay relative to control; format: functional; outline: as §2

Q: What does the source list for `O=C(c1ccc2c(c1)C(=O)N(c1cccc(O)c1)C2=O)c1ccc2c(c1)C(=O)N(c1cccc(O)c1)C2=O`?
A: Activity [1]: 102.6%; Activity [2]: 94.5%; Activity [3]: 100%; Activity [4]: 83.2%; Activity [5]: 79.9%; Activity [6]: 112.2%; Activity [7]: 100%; Activity [8]: 71.9%; Activity [9]: 131.1%; Activity [10]: 108.3%; Activity [11]: 55.1%; Activity [12]: 149.1%; Ratio [13]: > 500; Activity [14]: 91.5%; Activity [15]: 106%; Activity [16]: 91%; Activity [17]: 97.5%; Activity [18]: 96.4%; Activity [19]: 110.4%; Activity [20]: 59.8%; Activity [21]: 50.9%; Activity [22]: 86%
